From ChEMBL document CHEMBL1148704, “First total synthesis of protoapigenone and its analogues as potent cytotoxic agents” (J Med Chem, 2007)

Experiments:
A549 = experiment: Cytotoxicity against human A549 cells after 72 hrs by MTT colorimetric method; format: functional, cell-based; details: A549, 72 h
Outline: (§1)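 Cell lines from ATCC, grown in RPMI-1640 with 10% FBS, 100 U/mL penicillin and 100 µg/mL streptomycin at 37 °C, humidified 5% CO₂. Seeded at 5000-10000 cells/well, treated on day two for 72 h. Attached cells then given MTT (0.5 mg/mL, 1 h), formazan solubilized in DMSO, colorimetric readout. IC₅₀ values reported.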

[1] = Cytotoxicity against human Hep3B cells after 72 hrs by MTT colorimetric method; format: functional, cell-based, Hep 3B2; outline: as §1
MDA-MB-231 = experiment: Cytotoxicity against human MDA-MB-231 cells after 72 hrs by MTT colorimetric method; format: functional, cell-based; details: MDA-MB-231, 72 h; outline: as §1
HepG2 = experiment: Cytotoxicity against human HepG2 cells after 72 hrs by MTT colorimetric method; format: functional, cell-based; details: HepG2, 72 h
MCF7 = experiment: Cytotoxicity against human MCF7 cells after 72 hrs by MTT colorimetric method; format: functional, cell-based; details: MCF7, 72 h; outline: as §1

SMILES	IC50 (A549) [µM]	IC50 [1] [µM]	IC50 (MDA-MB-231) [µM]	IC50 (HepG2) [µM]	IC50 (MCF7) [µM]
COC1(c2cc(=O)c3c(O)cccc3o2)C=CC(=O)C=C1	57.6	2.32	1.9	26.9	5.46
O=C1C=CC(O)(c2cc(=O)c3c(ccc4ccccc43)o2)C=C1	1.81	0.3	0.39	3.55	0.66
O=C1C=CC(O)(c2cc(=O)c3ccccc3o2)C=C1	5.24	1.26	0.71	6.73	1.73
COC1(c2cc(=O)c3ccccc3o2)C=CC(=O)C=C1	> 74.6	5.41	5.49	40.9	7.99
COc1cccc2c1C(=O)c1c(O)c3c(c(O)c1C2=O)C[C@@](O)(C(=O)CO)C[C@@H]3O[C@H]1C[C@H](N)[C@H](O)[C@H](C)O1 [DOXORUBICIN]	0.36	0.62	0.14	–	0.74
COC1(c2cc(=O)c3ccc4ccccc4c3o2)C=CC(=O)C=C1	28.3	0.6	1.07	14.4	2.96
COc1cc(OC)c2c(=O)cc(C3(OC)C=CC(=O)C=C3)oc2c1	> 61	3.78	4.7	27	4.21
O=C1C=CC(O)(c2cc(=O)c3c(O)cccc3o2)C=C1	5.07	1.3	0.67	4.96	3.44
O=C1C=CC(O)(c2cc(=O)c3c(O)cc(O)cc3o2)C=C1 [PROTOAPIGENONE]	13.8	2.27	1.43	8.11	3.74
COCOc1cc(O)c2c(=O)cc(C3(O)C=CC(=O)C=C3)oc2c1	24.6	2.39	1.73	15.6	5.24
COC1(c2cc(=O)c3c(ccc4ccccc43)o2)C=CC(=O)C=C1	25.8	1.1	1.16	9.94	2.7
COc1cc(OC)c2c(=O)cc(C3(O)C=CC(=O)C=C3)oc2c1	1.27	0.67	0.54	5.03	1.21
COc1cc(O)c2c(=O)cc(C3(O)C=CC(=O)C=C3)oc2c1	3.1	0.67	0.43	0.57	1.7
